Consider one compound from article PMC5003403 (Clinical breast cancer, 2012).

The format of data set [1] is in vivo. As to conditions: human, plasma, oral, 25 mg. The method in brief:
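Nine patients took oral 25 mg daily with food from day 1, adding intramuscular 250 mg fulvestrant from day 8 every 28 ± 5 days. Plasma was sampled over 24 h after the day-7 dose and again after about 120 ± 7 days of combination. Samples went into prechilled heparinised tubes on ice, spun at 1000–1200g for 10–15 min at 4°C and held at about −70°C. LC-MS/MS, LLOQ 0.1 ng/mL. Noncompartmental analysis: Cmax by inspection, AUC by linear trapezoid, t1/2 = 0.693/λz.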

Data set [2] has as its system serum IGF-1 (insulin-like growth factor 1). The data set is described as follows: Serum IGF-1 levels. The format is in vivo, human. As to conditions: Day 7 (exemestane alone); mean ± SD; n 23.
Data set [3] has as its system serum IGFBP-3 (IGF-binding protein 3). The data set is described as follows: Serum IGFBP-3 levels. Type of data set: in vivo, human. As to conditions: Day 7 (exemestane alone); mean ± SD; n 22. An outline of the steps: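 Serum was taken at baseline, after 1 week of single-agent oral exemestane 25 mg daily (day 7), and at day 120 (±7). About 5 mL venous blood went into serum separator tubes, clotted for at least 30 min and was centrifuged at 3000 rpm for 10 min. Serum was frozen at −70°C until assay. Day differences were tested by repeated-measures ANOVA.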

The AUC(0-t) is exposure summed from dosing to a finite time, without extrapolation to infinity. A high value points to high exposure. The term Cmax denotes the maximum level reached in the sampled fluid or tissue. By half-life is commonly meant the time needed for the level to fall by half in the phase considered. A lower half-life goes with fast loss.

Each structure is given as a SMILES string.

As to `C=C1C[C@@H]2[C@H](CC[C@]3(C)C(=O)CC[C@@H]23)[C@@]2(C)C=CC(=O)C=C12` [Exemestane], in data set [1], the AUC(0-t) amounted to 61.7 ± 17.1 ng·h/mL, the highest level (Cmax) was 20.1 ± 7.7 ng/mL and the half-life was 7.94 ± 1.32 h. The compound also gave an IGF-1 serum level in data set [2] of 141 ± 55.1 ng/mL. The IGFBP-3 serum level in data set [3] was determined as 5273 ± 1372 ng/mL.
